The results in this text go back to ChEMBL document CHEMBL3576774, “Dactylomelane diterpenes from the sea hare Aplysia depilans” (J Nat Prod, 2015).

pIC50: −log10 of the molar value.

What all share (assay type): functional, cell-based
Assay [1] deals with A-431. In words: Cytotoxic activity against human A431 cells assessed as reduction in cell growth incubated for 48 hrs by MTT assay. The settings on record: A-431, 48 h. A digest of the protocol:
(§1)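 Monolayers maintained in DMEM with 10% FBS, penicillin/streptomycin at 37 °C, 5% CO2, and passaged at 80–90% confluence. Log-phase cells were seeded at 1 × 10^5 cells/mL and allowed to attach for 24 h. They were then exposed to DMSO-diluted compounds at various concentrations for 48 h. MTT was added at 0.5 mg/mL final for 4 h, dissolved in HCl/2-propanol, and read at 545 nm. Triplicates; IC50 from 3–4 experiments versus untreated control.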
In general terms: Tetrazolium assays rely on reduction of a dye to a coloured formazan, in cell work by metabolically active cells.

For assay [2], the system named is HepG2. In words: Cytotoxic activity against human HepG2 cells assessed as reduction in cell growth incubated for 48 hrs by MTT assay. A digest of the protocol:
as §1

The test system of assay [3] is A549. In words: Cytotoxic activity against human A549 cells assessed as reduction in cell growth incubated for 48 hrs by MTT assay. A digest of the protocol: as §1
Assay [4] concerns HeLa. The experiment in a line: Cytotoxic activity against human HeLa cells assessed as reduction in cell growth incubated for 48 hrs by MTT assay. The method in brief:
as §1

Assay [5] concerns MCF7. In words: Cytotoxic activity against human MCF7 cells assessed as reduction in cell growth incubated for 48 hrs by MTT assay. The method in brief: as §1

The pIC50 is the negative decadic logarithm of the IC50, by convention in mol/L. For `C=CC(C)(O)CC[C@@H]1C(=C)CC[C@H](Br)[C@@]1(C)CCC1OC1(C)C` (relative stereo), the negative-log IC50 (pIC50) in assay [1] is under 4.00; in assay [2] (Homo sapiens, HepG2, 48 h), 4.27; in assay [3] (Homo sapiens, A549, 48 h), under 4.00; in assay [4] (Homo sapiens, HeLa, 48 h), 4.24; in assay [5] (Homo sapiens, MCF7, 48 h) it was 4.14.
With `C=CC(C)(O)CC[C@@H]1C(=C)CC[C@H](Br)[C@@]1(C)CCC(O)C(=C)C` (relative stereo), the negative logarithm of the IC50 (pIC50) in assay [1] is under 4.00; in assay [2] (Homo sapiens, HepG2, 48 h) it was under 4.00; in assay [3] (Homo sapiens, A549, 48 h), under 4.00; in assay [4] (Homo sapiens, HeLa, 48 h), under 4.00; in assay [5] (Homo sapiens, MCF7, 48 h), under 4.00.
Consider `C=CC(C)(O)CC[C@@H]1C(=C)CC[C@H](Br)[C@@]1(C)CCC(Br)C(C)(C)O` (relative stereo; 3), for which the pIC50 is under 4.00 in assay [1]; under 4.00 in assay [2] (Homo sapiens, HepG2, 48 h); under 4.00 in assay [3] (Homo sapiens, A549, 48 h); 4.04 in assay [4] (Homo sapiens, HeLa, 48 h); under 4.00 in assay [5] (Homo sapiens, MCF7, 48 h).
With `C=CC(C)(O)CC[C@@H]1C(=C)CC[C@H](Br)[C@@]1(C)CCC(OC)C(C)(C)O` (relative stereo), the negative logarithm of the IC50 (pIC50) is under 4.00 in assay [1]; under 4.00 in assay [2] (Homo sapiens, HepG2, 48 h); under 4.00 in assay [3] (Homo sapiens, A549, 48 h); under 4.00 in assay [4] (Homo sapiens, HeLa, 48 h); under 4.00 in assay [5] (Homo sapiens, MCF7, 48 h).
As for `C=CC(C)(O)CC[C@@H]1C(=C)CC[C@H](Br)[C@@]1(C)CCC(=O)C(C)C` (some centres undefined), the pIC50 in assay [1] is under 4.00; in assay [2] (Homo sapiens, HepG2, 48 h), under 4.00; in assay [3] (Homo sapiens, A549, 48 h), under 4.00; in assay [4] (Homo sapiens, HeLa, 48 h) it was 4.15; in assay [5] (Homo sapiens, MCF7, 48 h), under 4.00.
Regarding `C=CC(C)(O)CC[C@@H]1C(=C)CC[C@H](Br)[C@@]1(C)CCC(O)C(C)(C)Cl` (relative stereo), the pIC50 is under 4.00 in assay [1]; 4.31 in assay [2] (Homo sapiens, HepG2, 48 h); 4.03 in assay [3] (Homo sapiens, A549, 48 h); 4.21 in assay [4] (Homo sapiens, HeLa, 48 h); 4.15 in assay [5] (Homo sapiens, MCF7, 48 h).
`C=CC(C)(O)CC[C@@H]1C(=C)CC[C@H](Br)[C@@]1(C)CCC(Br)C(C)(C)O` (relative stereo; 2): the pIC50 is 4.18 in assay [2] (hepg2), 4.06 in assay [3] (a549), 4.32 in assay [4] (hela) and 4.22 in assay [5] (mcf7).
For `C=CC(C)(O)CC[C@@H]1C(=C)CC[C@H](Br)[C@@]1(C)CCC(O)C(C)(C)O` (relative stereo), the pIC50 in assay [1] is under 4.00; in assay [2] (Homo sapiens, HepG2, 48 h), under 4.00; in assay [3] (Homo sapiens, A549, 48 h), under 4.00; in assay [4] (Homo sapiens, HeLa, 48 h), under 4.00; in assay [5] (Homo sapiens, MCF7, 48 h) it was under 4.00.
For `C=CC(C)(O)CC[C@H]1[C@](C)(CCC=C(C)C)[C@@H](Br)CC[C@@]1(C)O` (some centres undefined), the negative-log IC50 (pIC50) in assay [1] was under 4.00; in assay [2] (Homo sapiens, HepG2, 48 h), under 4.00; in assay [3] (Homo sapiens, A549, 48 h), under 4.00; in assay [4] (Homo sapiens, HeLa, 48 h) it was 4.04; in assay [5] (Homo sapiens, MCF7, 48 h) it was 4.11.
For `CCCCCCCCCCCCCCCCOP(=O)([O-])OCC[N+](C)(C)C` [MILTEFOSINE], the pIC50 in assay [1] is 4.92; in assay [2] (Homo sapiens, HepG2, 48 h), 4.58; in assay [3] (Homo sapiens, A549, 48 h), 5.07; in assay [4] (Homo sapiens, HeLa, 48 h) it was 4.78; in assay [5] (Homo sapiens, MCF7, 48 h), 5.04.
